Source: PubChem BioAssay
This is a sample that favours compounds with a hit; in the whole collection about 2.6% have one here.
SENP6 block = SENP6 protease inhibitors, primary screen, biochemical, luminescence, uHTS; AID 2599, 2010; 330,000 compounds, 1.8% hits; Recombinant SENP6 catalytic domain, aminoluciferin luminescence; Sentrin-specific protease 6 (Homo sapiens), Q9GZR1; inhibition, % at 10 µM;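 active means inhibition above about 50% at the single tested dose, limit read from the data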;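 further: plate controls were DMSO wells with enzyme for no effect and DMSO wells lacking enzyme for full effect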
Target sequence (Q9GZR1 628-1112 limits assumed): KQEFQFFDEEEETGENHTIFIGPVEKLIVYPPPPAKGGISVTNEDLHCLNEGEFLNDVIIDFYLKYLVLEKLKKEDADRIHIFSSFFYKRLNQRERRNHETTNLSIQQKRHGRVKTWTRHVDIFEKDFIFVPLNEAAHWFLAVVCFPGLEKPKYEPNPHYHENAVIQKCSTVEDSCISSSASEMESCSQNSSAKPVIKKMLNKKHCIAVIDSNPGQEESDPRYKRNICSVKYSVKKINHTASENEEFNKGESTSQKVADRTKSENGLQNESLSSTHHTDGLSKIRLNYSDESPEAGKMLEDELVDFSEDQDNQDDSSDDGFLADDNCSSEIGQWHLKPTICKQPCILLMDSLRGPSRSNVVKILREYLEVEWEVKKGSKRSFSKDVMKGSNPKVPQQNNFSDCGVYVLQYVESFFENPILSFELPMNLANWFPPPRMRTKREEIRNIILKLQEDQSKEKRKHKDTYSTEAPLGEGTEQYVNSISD
SENP8 block-1 = SENP8 protease inhibitors, primary screen, biochemical, luminescence. Sentrin-specific protease 8 (Homo sapiens), Q96LD8. purified SENP8, Z-RLRGG-aminoluciferin cleavage. inhibition, % at 10 µM. 330,000 compounds, 1.2% hits; in the data active means inhibition above about 50%
SENP1 inh = human SENP1 catalytic domain inhibitors, primary screen, biochemical, FRET, uHTS; inhibition, % at 10 µM; recombinant SENP1 catalytic domain, CyPet-SUMO1-YPet FRET cleavage; Sentrin-specific protease 1 (Homo sapiens), Q9P0U3; AID 624204, 2012; 360,000 compounds, 0.21% hits;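 active means inhibition at least 30% at 10 µM, raw YFP signal under a set limit, fluorescence ratio 0.5 to 1.5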;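 further: 0% = enzyme with DMSO and 100% = no enzyme wells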
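Compound: 10 µM single point, 0.5% DMSO; Test system: hSENP1 catalytic domain, recombinant; Timing: 50 min reaction at room temperature; Technique: FRET, CFP and YFP emission; Control set: no-enzyme wells low, DMSO-plus-enzyme wells high control.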
SENP8 block-2 = human SENP8 protease inhibitors, primary screen, biochemical, fluorescence, Nedd8 protein substrate, uHTS; recombinant SENP8; 360,000 compounds, 0.64% hits; inhibition, % at 20 µM; AID 602440, 2012; in the data active means inhibition mostly above about 40%, no sharp cut-off; inactive means mostly below about 27%
SENP7 block = SENP7 protease inhibitors, primary screen, biochemical, luminescence, uHTS | Sentrin-specific protease 7 (Homo sapiens), Q9BQF6 | recombinant SENP7, Z-RLRGG-aminoluciferin luminescence, 40 min | inhibition, % at 5 µM | 330,000 compounds, 1.5% hits;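 active means inhibition above about 50% at the single test dose, limit read from the data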;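 further: plate controls were DMSO with enzyme for no effect and no enzyme buffer wells for full effect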
Platelet DG rel = inhibitors of platelet dense granule secretion, primary screen, cell-based, MLPCN, human platelets; human platelet-rich plasma, SFLLRN dense granule ATP release, luminescence; inhibition, %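 (compounds screened at 7.5 µM in platelet-rich plasma)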; 300,000 compounds, 0.22% hits;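 active means mean replicate score, as percent of positive control, at or above 50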
Numbers without * were called inactive.

Screening Oc1ccc(N=Nc2ccc3c(c2)OCCO3)c(O)c1 returned SENP6 block 94.6*, SENP8 block-1 95.4*, SENP1 inh 17.0, SENP8 block-2 44.7*, SENP7 block 91.2* and Platelet DG rel 40.7.
`O=C1CCC(c2ccc(-n3ccnc3)cc2)=NN1` gave SENP6 block -2.3, SENP8 block-1 5.1, SENP1 inh -0.1, SENP8 block-2 -15.0, SENP7 block -0.3 and Platelet DG rel 82.1*.
Cc1nn(-c2ccccc2)c2c1C(c1ccccc1)C(C#N)=C(N)O2 (stereo unspecified) was read as SENP6 block 46.1, SENP8 block-1 3.7, SENP1 inh 0.0, SENP8 block-2 2.3, SENP7 block 52.1* and Platelet DG rel 1.4.
For Clc1ccc(OCc2nc3ccccc3[nH]2)cc1 the results were SENP6 block 72.0*, SENP8 block-1 56.3*, SENP1 inh 2.7, SENP8 block-2 -2.9, SENP7 block 82.4* and Platelet DG rel 4.0.
For CCCCCOc1ccc(C(O)C(CN2CCOCC2)c2ccccc2)cc1 (stereo unspecified) the results were SENP6 block -1.3, SENP8 block-1 5.8, SENP1 inh 2.3, SENP8 block-2 7.8, SENP7 block 6.1 and Platelet DG rel 4.3.
Screening CC1CCN(c2ccc3nnc(CCC(=O)Nc4cccc(F)c4)n3n2)CC1 returned SENP6 block 3.6, SENP8 block-1 -6.2, SENP1 inh 0.4, SENP8 block-2 -36.5, SENP7 block 3.9 and Platelet DG rel -4.3.
`Cn1c(N/N=C/c2cc3ccccc3nc2Cl)nc2ccccc21` gave SENP6 block -8.3, SENP8 block-1 -4.7, SENP1 inh -25.0, SENP8 block-2 -131.8, SENP7 block -0.3 and Platelet DG rel 60.4*.
`O=C(C[C@H]1C=C[C@@H](NC(=O)c2ccncc2)[C@@H](CO)O1)NCC1CC1` gave SENP1 inh 1.6 and SENP8 block-2 21.7.
Screening O=C(c1cc2c(s1)CCCC2)n1cccn1 returned SENP6 block 57.7*, SENP8 block-1 28.3, SENP1 inh 8.5, SENP8 block-2 7.5, SENP7 block 63.5* and Platelet DG rel -0.7.
Screening O=C(c1cc2c(s1)CCCCC2)N1CCN(c2ncccn2)CC1 returned SENP6 block -13.6, SENP8 block-1 -7.7, SENP1 inh 1.1, SENP8 block-2 0.9, SENP7 block -5.5 and Platelet DG rel 1.8.
`CCOc1ccc(N/C=C/C(=O)c2ccc(OC)cc2)c([N+](=O)[O-])c1` gave SENP6 block -13.2, SENP8 block-1 -9.1, SENP1 inh 37.4*, SENP8 block-2 26.5, SENP7 block -5.4 and Platelet DG rel 3.6.
`CCN(CC)CC(=O)Nc1cccc2c1C(=O)c1ccccc1C2=O` gave SENP6 block 1.4, SENP8 block-1 -4.0, SENP1 inh 8.4, SENP8 block-2 40.1*, SENP7 block 0.1 and Platelet DG rel -0.8.
For CC(C)Cn1c(O)c(/C=C2\C=NN=C2c2ccccc2)sc1=S the results were SENP6 block -20.4, SENP8 block-1 -9.3, SENP1 inh -9.0, SENP8 block-2 40.4*, SENP7 block -1.0 and Platelet DG rel -7.4.
Screening O=C1/C(=C/c2cccs2)SC(=S)N1c1cccc(O)c1 returned SENP6 block -21.9, SENP8 block-1 -6.5, SENP1 inh 2.0, SENP8 block-2 47.8*, SENP7 block -14.0 and Platelet DG rel 0.6.
`O=[N+]([O-])c1cc(/C=N/N2CCN(C3c4ccccc4-c4ccccc43)CC2)ccc1Cl` gave SENP6 block 5.9, SENP8 block-1 1.9, SENP1 inh 0.6, SENP8 block-2 47.0*, SENP7 block 1.7 and Platelet DG rel 5.5.
`CC(NC(=O)c1ccc(N)cc1)c1ccccc1` (stereo unspecified) gave SENP6 block 12.6, SENP8 block-1 -4.6, SENP1 inh 3.0, SENP8 block-2 4.8, SENP7 block -6.9 and Platelet DG rel -33.3.
Screening COc1cc(OC)c2c(c1)C(=O)c1cc(OC)cc(OC)c1C2=O returned SENP6 block -14.2, SENP8 block-1 0.7, SENP1 inh 11.4, SENP8 block-2 57.4*, SENP7 block 3.1 and Platelet DG rel -2.8.
For COc1cc2c(cc1OC)-c1c(OC)c(OC)cc3ccnc(c13)C2=O the results were SENP6 block 8.7, SENP8 block-1 -3.3, SENP1 inh 60.5*, SENP8 block-2 32.0, SENP7 block 5.6 and Platelet DG rel 2.0.
For COc1ccc(CO/N=C/c2c(C)[nH]c(=O)[nH]c2=O)cc1 the results were SENP6 block -21.7, SENP8 block-1 -5.1, SENP1 inh 1.6, SENP8 block-2 13.2, SENP7 block 0.3 and Platelet DG rel 72.1*.
C=C(C)CSc1nc2ncccc2[nH]1 was read as SENP6 block -13.1, SENP8 block-1 3.6, SENP1 inh 1.4, SENP8 block-2 9.8, SENP7 block 4.5 and Platelet DG rel -2.7.
COc1ccc(N/N=C(\C#N)C(N)=O)cc1 was read as SENP6 block 1.2, SENP8 block-1 -10.4, SENP1 inh 1.5, SENP8 block-2 10.5, SENP7 block 0.5 and Platelet DG rel 7.2.
`CCCCn1c2c(c(=N)c3ccccc31)CCC2` gave SENP6 block -10.3, SENP8 block-1 3.0, SENP1 inh 2.2, SENP8 block-2 10.8, SENP7 block -3.9 and Platelet DG rel 122.6*.
Screening O=C1C=C(c2cccc(Cl)c2)C[C@@H](c2ccc3c(c2)OCO3)C1 returned SENP6 block -5.5, SENP8 block-1 2.2, SENP1 inh 3.7, SENP8 block-2 7.4 and SENP7 block 3.6.
C(=Nc1cccc2c(N=Cc3ccco3)cccc12)c1ccco1 was read as SENP6 block 85.8*, SENP8 block-1 71.6*, SENP1 inh -47.3, SENP8 block-2 -395.5, SENP7 block 29.7 and Platelet DG rel -2.3.
`O=C(NCc1ccccn1)[C@@H]1CCCN1C(=O)[C@@H]1CCCN1C(=O)c1ccc(Cl)cc1` gave SENP1 inh 0.3 and SENP8 block-2 -385.7.
COc1ccc2c(c1)OC/C(=C/c1cccs1)C2=O was read as SENP6 block 93.8*, SENP8 block-1 88.8*, SENP1 inh -1.0, SENP8 block-2 -5.8, SENP7 block 96.1* and Platelet DG rel 4.6.
COC(=O)C[C@H]1C[C@H]2c3cc(NC(=O)C4CCC4)ccc3O[C@H]2[C@H](CO)O1 was read as SENP1 inh -0.8 and SENP8 block-2 11.5.
For CSc1ncccc1C(=O)OCC(=O)N(C)c1c(N)n(Cc2ccccc2)c(=O)[nH]c1=O the results were SENP6 block -6.8, SENP8 block-1 7.7, SENP1 inh -1.4, SENP8 block-2 2.4, SENP7 block -8.6 and Platelet DG rel 0.3.
CCCCc1ccc(NC(=O)CSc2nnc(C)c(=O)n2N)cc1 was read as SENP6 block -8.6, SENP8 block-1 -3.4, SENP1 inh 1.3, SENP8 block-2 3.7, SENP7 block 7.9 and Platelet DG rel -19.2.
